# In PubChem BioAssay:
# Calls of active or inactive are those of the source.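 The calls were made as follows, unless noted: active = GFP response above 150% of the DMSO level; inconclusive = fewer than 70 events counted for a yeast strain; inactive = the rest.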
# Key:
# [1] = RPL19A-GFP modulators, yeast TOR pathway, confirmation, cell-based, S. cerevisiae, flow cytometry, cherry picks, mother/daughter gates (AID 2270;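 active = GFP response below 50% of the DMSO control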); details: S. cerevisiae RPL19A-GFP strain, 3 h, at 10 µM, stronger effect = lower value, 100 = same GFP as DMSO wells
# [2] = LAP4-GFP expression modulators in yeast, confirmation, cell-based, cherry picks, flow cytometry, mother/daughter gates (AID 2271;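 active = GFP response above 150% of the DMSO control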;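 also: ratio of sample to DMSO plate mean so 100% equals DMSO level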); details: S. cerevisiae LAP4-GFP strain, 3 h, at 10 µM, stronger effect = higher value, 100 means same as DMSO control
# Method in brief: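 System: Alexa 633-stained baker's yeast GFP-fusion strain / Medium: synthetic complete (SC) yeast growth medium / Doses: compound at 10 µM, single point / Times: 3 h treatment at 30 °C with rotation / Detection: HT flow cytometry, GFP fluorescence channel / Benchmarks: DMSO-only negative wells, rapamycin 400 ng/mL positive wells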
# [3] = modulators of MEP2-GFP levels in yeast, confirmation, S. cerevisiae, flow cytometry GFP, cherry picks (AID 2272;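 active = GFP response above 150% of the DMSO control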;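 also: ratio of well signal to plate DMSO mean so 100% equals DMSO level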); details: S. cerevisiae MEP2-GFP strain, 3 h, at 10 µM, stronger effect = higher value
# [4] = AGP1-GFP expression modulators, hit retest, confirmation, cell-based, flow cytometry, S. cerevisiae, cherry picks (AID 2273);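 also: median GFP channel fluorescence over the whole cell population gate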; details: S. cerevisiae AGP1-GFP strain, 3 h, at 10 µM
# [5] = modulators of CIT2-GFP expression in yeast, confirmation, S. cerevisiae, GFP fusion, cherry picks, mother/daughter gates (AID 2274); details: S. cerevisiae CIT2-GFP strain, flow cytometry, 3 h, at 10 µM, stronger effect = higher value
# [6] = measured here: daughter cell gate
# [7] = measured here: mother cell gate
# [8] = measured here: daughter cell gate response
# [9] = measured here: mother cell gate response
SMILES,GFP response vs DMSO [1],"GFP response vs DMSO [1, 6] [%]","GFP response vs DMSO [1, 7] [%]",GFP response relative to DMSO [2],"GFP response relative to DMSO [2, 8] [%]","GFP response relative to DMSO [2, 9] [%]",GFP response vs DMSO [3],"GFP response, % of DMSO [4]","GFP response, % of DMSO [5]","GFP response, % of DMSO [5, 6] [%]","GFP response, % of DMSO [5, 7] [%]"
Cc1ccc(/C=C2/NC(=O)N(Cc3ccccc3)C2=O)o1,98.4% (inactive),99.8,98.8,112% (inactive),110,113,101% (inactive),101% (inactive),103% (inactive),105,101
CCOC(=O)c1csc(Nc2nc3ccc(F)cc3s2)n1,94.6% (inactive),95.2,94.2,103% (inactive),102,104,99% (inactive),93.4% (inactive),95.9% (inactive),97.4,95.6
CC(C)Cn1c(=O)c(C(=O)Nc2ccncc2)c(O)c2ccccc21,94.7% (inactive),101,85,160% (active),122,155,117% (inactive),88.7% (inactive),97.8% (inactive),99.7,90.2
CCOc1ccccc1-c1noc(CCC(=O)Nc2cccnc2)n1,98.4% (inactive),99,99.2,107% (inactive),105,110,111% (inactive),106% (inactive),110% (inactive),108,112
Cc1ccc(CC2CC(=O)N(Cc3ccco3)C2=O)cc1 (stereo not drawn),102% (inactive),101,101,93.8% (inactive),97.2,94.2,95.7% (inactive),99.2% (inactive),107% (inactive),105,109
COc1ccc(N=Cc2nc(-c3ccccc3)oc2OC(C)=O)cc1,100% (inactive),99.1,101,107% (inactive),96.5,111,95.4% (inactive),94% (inactive),90.7% (inactive),90.9,88.6
O=C(C1CCN(Cc2nc(Cc3cccc(F)c3)no2)CC1)N1CCOCC1,99.5% (inactive),99,99.8,96.2% (inactive),100,97.2,100% (inactive),103% (inactive),100% (inactive),99.7,102
Cc1ccc(CCN2CC(C(=O)NCCCN(C)Cc3ccccc3)CC2=O)cc1 (stereo not drawn),99.1% (inactive),99.3,98,101% (inactive),104,100,101% (inactive),103% (inactive),98.6% (inactive),103,96
Cc1ccc(C(=O)Nc2nnc(CC(=O)N/N=C/c3ccc(O)c(O)c3)s2)cc1,97.8% (inactive),99,95.9,94.1% (inactive),92.9,95.4,103% (inactive),104% (inactive),103% (inactive),103,104
CCOC(=O)/C(=N\NC(=O)c1ccccc1)c1ccccc1,97.2% (inactive),95.7,98.1,107% (inactive),105,106,104% (inactive),96.5% (inactive),101% (inactive),100,99.1
Cc1ccc(C(=O)c2c3ccccc3[n+]([O-])n2CCC(=O)O)cc1,66.2% (inactive),70.6,63.3,102% (inactive),101,105,104% (inactive),105% (inactive),99.3% (inactive),96.4,99.1
Cc1c(CC(C)C)nc(N)c(C#N)c1-c1ccccc1,98.4% (inactive),99.8,99.7,94.2% (inactive),89.3,92.6,102% (inactive),98.7% (inactive),102% (inactive),102,100
Cc1c(N2C(=O)/C(=C\c3ccccc3O)SC2=S)c(=O)n(-c2ccccc2)n1C,101% (inactive),96,98.3,134% (inactive),130,137,102% (inactive),93.2% (inactive),105% (inactive),109,95.6
CCOc1ccccc1N1C(=O)CC(Sc2ncccc2C(=O)O)C1=O (stereo not drawn),101% (inactive),99,102,106% (inactive),106,107,120% (inactive),98.5% (inactive),103% (inactive),105,102
O=C(O)CCc1ccc(-c2ccccc2)o1,94.4% (inactive),92.6,96.4,139% (inactive),138,138,96.2% (inactive),93.1% (inactive),94% (inactive),95.4,92.6
COc1ccccc1C(=O)N1CCN(c2cccc(C(F)(F)F)c2)CC1,96.2% (inactive),97.3,97.4,95.3% (inactive),96.5,94.6,99.5% (inactive),98.9% (inactive),99.3% (inactive),100,100
NC(=O)c1ccc(Oc2ccc(-c3nnco3)cc2)c([N+](=O)[O-])c1,98.4% (inactive),100,99.1,93.8% (inactive),95.6,94.2,100% (inactive),98.7% (inactive),110% (inactive),105,112

SMILES,GFP response vs DMSO [1],"GFP response vs DMSO [1, 6] [%]","GFP response vs DMSO [1, 7] [%]",GFP response relative to DMSO [2],"GFP response relative to DMSO [2, 8] [%]","GFP response relative to DMSO [2, 9] [%]",GFP response vs DMSO [3],"GFP response, % of DMSO [4]","GFP response, % of DMSO [5]","GFP response, % of DMSO [5, 6] [%]","GFP response, % of DMSO [5, 7] [%]"
Cc1cc(=O)n2c3c(sc2n1)C(=O)N(Cc1ccccc1)C3=O,94.3% (inactive),94.5,94,152% (active),140,161,103% (inactive),105% (inactive),81% (inactive),87.3,74.8
Cc1ccc(NS(=O)(=O)c2ccc(CCC(=O)N3CCOCC3)cc2)cc1,94.6% (inactive),94.6,94.9,95.4% (inactive),96,95.1,96.2% (inactive),102% (inactive),101% (inactive),103,101
O=C(N/N=C/c1cccc(Oc2ccccc2)c1)c1ccncc1,96.7% (inactive),97.3,95.4,107% (inactive),99,108,103% (inactive),103% (inactive),95.8% (inactive),97.6,96
O=C(Nc1nc(-c2ccccc2)cs1)c1ccc(Br)o1,102% (inactive),101,101,106% (inactive),101,108,99% (inactive),94.9% (inactive),108% (inactive),105,107
CC(=O)c1sc2nc(C)c3c(c2c1N)CCCC3,89.4% (inactive),88.5,89.3,111% (inactive),104,115,101% (inactive),98.2% (inactive),91.7% (inactive),88.7,92.6
C(=N\Nc1nc(-c2cccnc2)nc2ccccc12)/c1ccccc1,101% (inactive),101,102,99.2% (inactive),99.2,98.3,102% (inactive),95.6% (inactive),104% (inactive),105,103
Cc1ccc(C(=O)O)cc1N1C(=O)c2cccc3cc(Br)cc(c23)C1=O,101% (inactive),98.6,100,102% (inactive),99.1,105,103% (inactive),101% (inactive),97.3% (inactive),97.4,98.1
Cc1cc(=O)oc2cc(OC(C)C(=O)NC3CCCC3)ccc12 (stereo not drawn),102% (inactive),100,102,95.7% (inactive),94.2,95.2,101% (inactive),105% (inactive),95.9% (inactive),93.8,95.6
O=[N+]([O-])c1cc(Cl)c2cccnc2c1O,100% (inactive),94.9,102,174% (active),141,181,118% (inactive),100% (inactive),99.3% (inactive),96.4,94.5
O=S(=O)(c1ccc(NC(=S)N/N=C/c2cccc(Oc3ccccc3)c2)cc1)N1CCOCC1,97.8% (inactive),98.6,97.3,94.9% (inactive),93.5,96.2,105% (inactive),106% (inactive),102% (inactive),103,103
CC(=O)c1ccc2c3c(cccc13)C(=O)N(c1c(C)nn(C)c1C)C2=O,100% (inactive),100,101,97.7% (inactive),97.9,97.5,102% (inactive),100% (inactive),96.4% (inactive),98.3,96.8
Cc1cc(NC(=O)c2cc3ccccc3o2)ccc1NC(=O)c1ccccc1,98.4% (inactive),97.4,99.8,95.4% (inactive),94.4,96.1,102% (inactive),95.4% (inactive),101% (inactive),101,99.7
CCc1cccc(C)c1NC(=O)CC1Oc2ccc(C)cc2NC1=O (stereo not drawn),99.3% (inactive),99.5,100,90.6% (inactive),91.3,91.3,101% (inactive),101% (inactive),98.6% (inactive),97.6,98.2
COc1ccc(-c2nc3cccc(C)n3c2NCc2ccco2)cc1OC,101% (inactive),99.5,100,100% (inactive),101,101,97.2% (inactive),99.5% (inactive),97.2% (inactive),99.3,97.1
O=C(c1cc(-c2cccc(Cl)c2)on1)N1CCc2ccccc2C1,99.2% (inactive),100,99.5,95.7% (inactive),95.9,95.2,99% (inactive),104% (inactive),97.3% (inactive),97.4,96.8
Cc1cc(O)c(C(=O)/C=C/c2ccccc2Br)c(=O)o1,90.3% (inactive),95.9,87.7,140% (inactive),137,144,97.8% (inactive),102% (inactive),95.2% (inactive),98.1,93.4
